Assay results reported in ChEMBL document CHEMBL4689842, “EUbOPEN Chemogenomics Library wave 1” (2021).

System: U2OS
Test: Multiplex assay against U2OS
Format: toxicity, cell-based
Settings: human
How it was run: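 At seeding, live cells were stained with Hoechst33342, BioTracker Green Microtubule Cytoskeleton Dye, MitoTracker Red and Annexin V Alexa Fluor 680. After compound addition they were imaged on a CQ1 microscope at 37°C and 5% CO2, and CellPathfinder machine-learning gating sorted them into Hoechst high-intensity objects or normal cells, with normal cells further split into healthy, pyknosed or fragmented nuclei and pyknosed cells into mitotic or apoptotic. Tubulin, mitochondrial-mass and membrane-permeability phenotypes are given as per cents of cells with healthy nuclei.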

[1] = 12 h, 1 µM, compound concentration 1 uM, replicate 1
[2] = 12 h, 1 µM, compound concentration 1 uM, replicate 2
[3] = 12 h, 10 µM, compound concentration 10 uM, replicate 1
[4] = 12 h, 10 µM, compound concentration 10 uM, replicate 2
[5] = 24 h, 1 µM, compound concentration 1 uM, replicate 1
[6] = 24 h, 1 µM, compound concentration 1 uM, replicate 2
[7] = 24 h, 10 µM, compound concentration 10 uM, replicate 1
[8] = 24 h, 10 µM, compound concentration 10 uM, replicate 2
[9] = 48 h, 1 µM, compound concentration 1 uM, replicate 1
[10] = 48 h, 1 µM, compound concentration 1 uM, replicate 2
[11] = 48 h, 10 µM, compound concentration 10 uM, replicate 1
[12] = 48 h, 10 µM, compound concentration 10 uM, replicate 2

CCOC(=O)c1c(C)[nH]c2ccc3c(c12)CN1CCc2cc(OC)ccc2C1O3 (stereo not drawn)
Population Apoptotic (%) [1]: 72%
Population Fragmented Nuclei (%) [1]: 9%
Population Healthy Nuclei (%) [1]: 81%
Population Hoechst High Intensity Objects (%) [1]: 5%
Population Membrane Permeable-Phenotype (%) [1]: 6%
Population Mitochondria Different-Phenotype (%) [1]: 78%
Population Mitotic Cells (%) [1]: 27%
Population Normal (%) [1]: 94%
Population Pyknosed Nuclei (%) [1]: 8%
Population Tubulin-Different-Phenotype (%) [1]: 72%
Total Cell Count [1]: 123
Population Apoptotic (%) [2]: 9%
Population Healthy Nuclei (%) [2]: 76%
Population Hoechst High Intensity Objects (%) [2]: 9%
Population Membrane Permeable-Phenotype (%) [2]: 3%
Population Mitochondria Different-Phenotype (%) [2]: 70%
Population Mitotic Cells (%) [2]: 90%
Population Normal (%) [2]: 90%
Population Pyknosed Nuclei (%) [2]: 14%
Population Tubulin-Different-Phenotype (%) [2]: 62%
Total Cell Count [2]: 65
Population Apoptotic (%) [3]: 73%
Population Fragmented Nuclei (%) [3]: 9%
Population Healthy Nuclei (%) [3]: 68%
Population Hoechst High Intensity Objects (%) [3]: 5%
Population Membrane Permeable-Phenotype (%) [3]: 68%
Population Mitotic Cells (%) [3]: 26%
Population Normal (%) [3]: 94%
Total Cell Count [3]: 135
Population Apoptotic (%) [4]: 80%
Population Fragmented Nuclei (%) [4]: 2%
Population Healthy Nuclei (%) [4]: 75%
Population Hoechst High Intensity Objects (%) [4]: 11%
Population Membrane Permeable-Phenotype (%) [4]: 70%
Population Mitochondria Different-Phenotype (%) [4]: 100%
Population Mitotic Cells (%) [4]: 20%
Population Normal (%) [4]: 88%
Population Pyknosed Nuclei (%) [4]: 22%
Population Tubulin-Different-Phenotype (%) [4]: 100%
Total Cell Count [4]: 84
Population Apoptotic (%) [5]: 41%
Population Fragmented Nuclei (%) [5]: 8%
Population Healthy Nuclei (%) [5]: 79%
Population Hoechst High Intensity Objects (%) [5]: 5%
Population Membrane Permeable-Phenotype (%) [5]: 3%
Population Mitochondria Different-Phenotype (%) [5]: 68%
Population Mitotic Cells (%) [5]: 58%
Population Normal (%) [5]: 94%
Population Pyknosed Nuclei (%) [5]: 12%
Population Tubulin-Different-Phenotype (%) [5]: 40%
Total Cell Count [5]: 127
Population Apoptotic (%) [6]: 8%
Population Fragmented Nuclei (%) [6]: 9%
Population Healthy Nuclei (%) [6]: 75%
Population Membrane Permeable-Phenotype (%) [6]: 1%
Population Mitochondria Different-Phenotype (%) [6]: 58%
Population Mitotic Cells (%) [6]: 91%
Population Pyknosed Nuclei (%) [6]: 14%
Population Tubulin-Different-Phenotype (%) [6]: 35%
Total Cell Count [6]: 65
Population Apoptotic (%) [7]: 90%
Population Fragmented Nuclei (%) [7]: 13%
Population Healthy Nuclei (%) [7]: 49%
Population Hoechst High Intensity Objects (%) [7]: 4%
Population Membrane Permeable-Phenotype (%) [7]: 78%
Population Mitochondria Different-Phenotype (%) [7]: 100%
Population Mitotic Cells (%) [7]: 9%
Population Normal (%) [7]: 95%
Population Pyknosed Nuclei (%) [7]: 37%
Population Tubulin-Different-Phenotype (%) [7]: 100%
Total Cell Count [7]: 143
Population Apoptotic (%) [8]: 89%
Population Fragmented Nuclei (%) [8]: 6%
Population Healthy Nuclei (%) [8]: 52%
Population Hoechst High Intensity Objects (%) [8]: 11%
Population Membrane Permeable-Phenotype (%) [8]: 83%
Population Mitotic Cells (%) [8]: 10%
Population Normal (%) [8]: 88%
Population Pyknosed Nuclei (%) [8]: 41%
Total Cell Count [8]: 87
Population Apoptotic (%) [9]: 44%
Population Fragmented Nuclei (%) [9]: 7%
Population Healthy Nuclei (%) [9]: 83%
Population Hoechst High Intensity Objects (%) [9]: 2%
Population Membrane Permeable-Phenotype (%) [9]: 1%
Population Mitochondria Different-Phenotype (%) [9]: 22%
Population Mitotic Cells (%) [9]: 55%
Population Normal (%) [9]: 97%
Population Pyknosed Nuclei (%) [9]: 9%
Population Tubulin-Different-Phenotype (%) [9]: 13%
Total Cell Count [9]: 115
Population Apoptotic (%) [10]: 41%
Population Fragmented Nuclei (%) [10]: 8%
Population Healthy Nuclei (%) [10]: 81%
Population Hoechst High Intensity Objects (%) [10]: 7%
Population Membrane Permeable-Phenotype (%) [10]: 9%
Population Mitochondria Different-Phenotype (%) [10]: 27%
Population Mitotic Cells (%) [10]: 58%
Population Normal (%) [10]: 92%
Population Pyknosed Nuclei (%) [10]: 10%
Population Tubulin-Different-Phenotype (%) [10]: 19%
Total Cell Count [10]: 67
Population Apoptotic (%) [11]: 100%
Population Fragmented Nuclei (%) [11]: 13%
Population Healthy Nuclei (%) [11]: 50%
Population Hoechst High Intensity Objects (%) [11]: 6%
Population Membrane Permeable-Phenotype (%) [11]: 88%
Population Mitotic Cells (%) [11]: 0%
Population Normal (%) [11]: 93%
Population Pyknosed Nuclei (%) [11]: 35%
Population Tubulin-Different-Phenotype (%) [11]: 100%
Total Cell Count [11]: 196
Population Apoptotic (%) [12]: 84%
Population Fragmented Nuclei (%) [12]: 14%
Population Healthy Nuclei (%) [12]: 45%
Population Hoechst High Intensity Objects (%) [12]: 14%
Population Membrane Permeable-Phenotype (%) [12]: 81%
Population Mitochondria Different-Phenotype (%) [12]: 100%
Population Mitotic Cells (%) [12]: 15%
Population Normal (%) [12]: 85%
Population Pyknosed Nuclei (%) [12]: 39%
Population Tubulin-Different-Phenotype (%) [12]: 95%
Total Cell Count [12]: 121
